ChEMBL document CHEMBL1131008, “Substituted halogenated arylsulfonamides: a new class of sigma receptor binding tumor imaging agents” (J Med Chem, 1998)

molecular target: Sigma 2 receptor; test: Inhibition of [3H]-DTG binding to sigma-2 receptor of rat liver membranes with 1 uM dextrallorphan; assay type: cell membranes, Membrane
How it was run: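 Rat liver membranes (150-200 µg protein) incubated with 5 nM [3H]DTG plus 1 µM dextrallorphan to mask sigma-1 sites, in 50 mM Tris-HCl pH 8.0, 120 min at 25 °C. […] Filtration assay. IC50 from curve fitting, converted to Ki via Cheng-Prusoff. Two or three experiments, each in duplicate.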

Row | Structure (SMILES) | Ki [nM]
1 | O=S(=O)(NCCN1CCCCCC1)c1ccc(I)cc1 | 189
2 | O=S(=O)(NCCN1CCCC1)c1ccc(I)cc1 | 1000
3 | CCN(CC)CCNS(=O)(=O)c1ccc(Br)cc1 | 2830
4 | CCN(CC)CCNS(=O)(=O)c1ccc(I)cc1 | 2390
5 | O=S(=O)(NCCN1CCCCC1)c1ccc(I)cc1 | 206
6 | COc1ccc(S(=O)(=O)NCCN2CCCCC2)cc1I | 449

The next lines start with the values.

Row | Ki [nM] | Structure (SMILES)
7 | 44.4 | CN(CCN1CCCCCC1)S(=O)(=O)c1ccc(Br)cc1
8 | 198 | O=S(=O)(NCCN1CCCCCC1)c1ccc(Br)cc1
9 | 459 | O=S(=O)(NCCN1CCCCC1)c1ccc(Br)cc1
10 | 1490 | O=S(=O)(NCCN1CCCC1)c1ccc(Br)cc1
11 | 23.5 | CN(CCN1CCCCCC1)S(=O)(=O)c1ccc(I)cc1
12 | 337 | COc1ccc(S(=O)(=O)N(C)CCN2CCCCCC2)cc1I
